Results taken from ChEMBL document CHEMBL1129345, “Synthesis and potent anti-HIV-1 activity of novel 6-benzyluracil analogues of 1-[(2-hydroxyethoxy)methyl]-6-(phenylthio)thymine” (1996).

Legend:
Format in all cases: functional
MT4 [1] = test: Selectivity index is the ratio between CD50 and ED50
Method in brief: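 Selectivity index computed as CD50 (MTT proliferation assay in uninfected MT-4 cells) divided by ED50 (HIV-1 antigen ELISA in HTLV-IIIB-infected MT-4 cultures, 6 days). Both values are means of three independent determinations.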

[2] = tested on: Human immunodeficiency virus 1; test: Effective dose of compound required to inhibit 50% of HIV-1 antigen production in MT-4 cultures.; conditions: read-out: ED50 (the source's name)
Method in brief: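 MT-4 cells were infected with HIV-1 HTLV-IIIB (0.005 MOI) for 2 h and washed. They were then added 1:10 to uninfected MT-4 cells preincubated with compound for 2 h in RPMI 1640 with 10% heat-inactivated FCS. Cultures were kept with compound for 6 days, and supernatant HIV-1 antigen was measured by ELISA. ED50 (50% antigen reduction) is the mean of three independent determinations.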

MT4 [3] = test: Cytotoxic dose required to reduce the proliferation of normal uninfected MT-4 cells; conditions: Homo sapiens, read-out: CD50 (the source's name)
Method in brief: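 Proliferation of uninfected MT-4 cells measured by MTT assay over a range of compound concentrations. A 30% inhibition of growth versus control cultures was counted as significant. CD50 is the concentration giving 50% reduction in proliferation, reported as the mean of three independent determinations.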

Structure (SMILES)	SI (MT4 [1])	EC50 [2] [µM]	CC50 (MT4 [3]) [µM]
CCc1c(Cc2ccccc2)n([C@@H]2CC[C@@H](CO)O2)c(=O)[nH]c1=O	2	0.5	1
CCc1c(Cc2ccccc2)n([C@H]2CC[C@@H](CO)O2)c(=O)[nH]c1=O	1.4	37	52
CCSCn1c(Cc2ccccc2)c(CC)c(=O)[nH]c1=O	925	0.04	37
CCOCn1c(Cc2cc(C)cc(C)c2)c(CC)c(=O)[nH]c1=O	25000	0.004	100
CCSCn1c(Cc2cc(C)cc(C)c2)c(CC)c(=O)[nH]c1=O	17000	0.004	68
CCc1c(Cc2ccccc2)n(C(C)OC)c(=O)[nH]c1=O (stereo not drawn)		> 100	
CCSCn1c(Cc2ccccc2)c(C(C)C)c(=O)[nH]c1=O	6200	0.006	37
CSCn1c(Cc2ccccc2)c(C(C)C)c(=O)[nH]c1=O	1850	0.02	37
CCOCn1c(Cc2ccccc2)c(CC)c(=O)[nH]c1=O		0.041	
CCc1c(Cc2cc(C)cc(C)c2)n(CSC)c(=O)[nH]c1=O	1040	0.05	52
CCOC(C)n1c(Cc2ccccc2)c(CC)c(=O)[nH]c1=O (stereo not drawn)		> 100	
CCc1c(Cc2ccccc2)n(C(C)OCCO)c(=O)[nH]c1=O (stereo not drawn)		> 100	
CCc1c(Cc2cc(C)cc(C)c2)n(C(C)OC)c(=O)[nH]c1=O (stereo not drawn)	50	2	100
CCc1c(Cc2ccccc2)n(CSC)c(=O)[nH]c1=O	16000	0.002	32
CCOC(CC)n1c(Cc2cc(C)cc(C)c2)c(CC)c(=O)[nH]c1=O (stereo not drawn)	8.7	15	130
CCOCn1c(Cc2ccccc2)c(C(C)C)c(=O)[nH]c1=O [EMIVIRINE]	28000	0.005	141
Cc1cn([C@H]2C[C@H](N=[N+]=[N-])[C@@H](CO)O2)c(=O)[nH]c1=O [ZIDOVUDINE]	1300	0.04	52
